What was measured:
HSD-1 [1] = target: T1, HSD-1 (Homo sapiens, UniProt P28845); test: TMDD model component: binding of SPI-62 to its pharmacological target HSD-1; assay type: in vivo, human (healthy adults)
Summary of the method: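 Target-binding component of the simultaneous population PK/PD fit. Drug in the central compartment binds HSD-1 with a second-order association constant (Kon) to form a complex. The complex dissociates with a first-order constant (Koff). Rtotal is the total HSD-1 amount. Data were pooled plasma concentrations from single- and multiple-dose trials plus urinary HSD-1 activity from multiple-dose cohorts. Kd was derived as Koff/Kon, and IIV was exponential.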

hepatic HSD-1 [2] = target: T2, hepatic HSD-1 (Homo sapiens, UniProt P28845); test: Hepatic HSD-1 activity, urinary ratio; assay type: in vivo, human (healthy adults); conditions: regimens as low as 0.2 mg once daily, lowest dose tested
Summary of the method: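 Healthy adults in low-dose multiple-dose cohorts were given oral test compound: 3 mg loading then 0.2 mg once daily (days 2–14); 0.4 mg once daily (days 1–14); or 0.7 or 2 mg single dose, 6-day washout, then once daily (days 7–20). First-morning urine was collected predose and on scheduled days, and steroids were measured by LC-MS/MS. Activity ratio was fitted against time-matched model-predicted plasma concentration using a sigmoid inhibitory Imax model.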

[3] = single dose of 0.7 mg SPI-62, plasma; cited from earlier work
HSD-1 [4] = target: T1, HSD-1; conditions: earlier TMDD model; cited from earlier work
hepatic HSD-1 [5] = target: T2, hepatic HSD-1; conditions: cited from earlier work
human HSD-1 = conditions: measured in vitro; cited from earlier work
HSD-2 = conditions: cited from earlier work
hepatic HSD-1 [6] = conditions: lowest daily dose of 1 mg ABT-384, last day of dosing; cited from earlier work

T2 sequence (P28845 whole entry): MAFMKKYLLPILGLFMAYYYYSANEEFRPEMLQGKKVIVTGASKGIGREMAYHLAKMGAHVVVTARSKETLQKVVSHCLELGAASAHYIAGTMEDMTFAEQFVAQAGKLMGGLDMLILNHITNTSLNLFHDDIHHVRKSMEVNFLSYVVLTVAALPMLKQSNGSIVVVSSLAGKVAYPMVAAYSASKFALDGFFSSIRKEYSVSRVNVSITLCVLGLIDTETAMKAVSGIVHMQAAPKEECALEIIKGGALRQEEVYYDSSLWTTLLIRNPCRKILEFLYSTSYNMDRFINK
T1 sequence (P28845 whole entry): as above

| Compound | Kd (HSD-1 [1]) | Kd, ratio of Koff and Kon (HSD-1 [1]; calculated from TMDD model estimates) | Target capacity (Rtot) expressed as amount of SPI-62 (HSD-1 [1]; corresponds to 5460 nmol) | Kon, second-order association rate constant (HSD-1 [1]; estimated, final PK/PD model) | Inhibition of hepatic HSD-1 (hepatic HSD-1 [2]) | Average Cmax [3] | Rmax, capacity of the target, estimated using PK data alone (HSD-1 [4]) | Hepatic HSD-1 inhibition on day 6 (hepatic HSD-1 [5]; after single low dose, 6-day wash out, day 6) | HSD-1 inhibition after repeated doses (hepatic HSD-1 [5]; all low dose groups (0.2 mg with 3 mg loading dose, 0.4, 0.7, 2 mg QD)) | Return of urinary HSD-1 ratio to baseline (hepatic HSD-1 [5]; approximately 16 days after the last dose, lowest dose 0.2 mg) | HSD-1 inhibition (urinary HSD-1 ratio) after the first dose (hepatic HSD-1 [5]; first dose of 0.7 mg) | Hepatic HSD-1 inhibition (hepatic HSD-1 [5]; following a single dose of 0.7 mg) | Ki (human HSD-1) | Activity on HSD-2 (HSD-2) | Hepatic HSD-1 inhibition (hepatic HSD-1 [6]) |
| --- | --- | --- | --- | --- | --- | --- | --- | --- | --- | --- | --- | --- | --- | --- | --- |
| Cn1c(-c2ccc(C(N)=O)cc2F)nnc1C(C)(C)Oc1c(F)cc(Cl)cc1F [SPI-62] | 0.0272 nM | 0.0272 nM | approximately 2.2 mg | 2.34e+06 M⁻¹ s⁻¹ | almost complete inhibition | 0.02 ng/mL | 6070 nmol | > 30% | full HSD-1 inhibition | incomplete return | substantial HSD-1 inhibition | more than 40% | 5.3 nM | minimal activity | – |
| CC(C)(C(=O)NC1C2CC3CC1CC(C(N)=O)(C3)C2)N1CCN(c2ccc(C(F)(F)F)cn2)CC1 (stereo not drawn) [ABT-384] | – | – | – | – | – | – | – | – | – | – | – | – | – | – | full hepatic HSD-1 inhibition |

Reference: paper PMC10449972 (Clinical Pharmacokinetics, 2023)
